Tests used:
SW-620 [1] = assay: Induction of apoptosis in human SW620 cells assessed as late apoptotic cells at 2.5 uM after 48 hrs by Annexin V-FITC/propidium iodide staining based flow cytometry (reference value: 0.2%); assay type: functional
SW-620 [2] = assay: Induction of ROS generation in human SW620 cells after 12 hrs by DCFDA staining based flow cytometry; assay type: functional, cell-based
Summary of the method: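 SW620 cells (2×10^5/well) adhered overnight and were loaded with 10 μM DCFDA in medium for 1 h, then washed twice with PBS. Compound exposure followed at several concentrations for 12 h, with untreated and hydrogen peroxide-treated controls. Harvested cells were resuspended in PBS and DCF fluorescence read by flow cytometry at ex 488/em 525 nm.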

SW-620 [3] = assay: Induction of apoptosis in human SW620 cells assessed as necrotic cells at 2.5 uM after 48 hrs by Annexin V-FITC/propidium iodide staining based flow cytometry (reference value: 0.23%); assay type: functional
SW-620 [4] = assay: Cell cycle arrest in human SW620 cells assessed as decrease in G0/G1 phase after 24 hrs by propidium iodide staining based flow cytometry; assay type: functional
SW-620 [5] = assay: Induction of apoptosis in human SW620 cells assessed as early apoptotic cells at 2.5 uM after 24 hrs by Annexin V-FITC/propidium iodide staining based flow cytometry (reference value: 2.35%); assay type: functional
SW-620 [6] = assay: Induction of apoptosis in human SW620 cells assessed as early apoptotic cells at 5 uM after 24 hrs by Annexin V-FITC/propidium iodide staining based flow cytometry (reference value: 2.35%); assay type: functional
SW-620 [7] = assay: Induction of apoptosis in human SW620 cells assessed as live cells at 2.5 uM after 72 hrs by Annexin V-FITC/propidium iodide staining based flow cytometry (reference value: 97.34%); assay type: functional
SW-620 [8] = assay: Induction of apoptosis in human SW620 cells assessed as early apoptotic cells at 5 uM after 72 hrs by Annexin V-FITC/propidium iodide staining based flow cytometry (reference value: 2.1%); assay type: functional
SW-620 [9] = assay: Induction of apoptosis in human SW620 cells assessed as early apoptotic cells at 1.25 uM after 72 hrs by Annexin V-FITC/propidium iodide staining based flow cytometry (reference value: 2.1%); assay type: functional
SW-620 [10] = assay: Induction of apoptosis in human SW620 cells after 24 to 72 hrs by Annexin V-FITC/propidium iodide staining based flow cytometry; assay type: functional, cell-based

| Compound | Activity (SW-620 [1]) | Activity (SW-620 [2]) | Activity (SW-620 [3]) | Activity (SW-620 [4]) | Activity (SW-620 [5]) | Activity (SW-620 [6]) | Activity (SW-620 [7]) | Activity (SW-620 [8]) | Activity (SW-620 [9]) | Activity (SW-620 [10]) |
| --- | --- | --- | --- | --- | --- | --- | --- | --- | --- | --- |
| COc1ccc(/C=C2\CCC/C(=C\c3cccc(O)c3)C2=O)cc1OC | 3.83% | Dose-dependent effect | 0.44% | Dose-dependent effect | 5.46% | 23.28% | 63.72% | 10.2% | 5.22% | Dose-dependent effect |
| COc1ccc(/C=C2\CCC/C(=C\c3cc(OC)c(OC)c(OC)c3)C2=O)cc1OC | 6.7% | Dose-dependent effect | 0.55% | Dose-dependent effect | 12.47% | 40.26% | 66.34% | 3.48% | 4.06% | Dose-dependent effect |

Reference: ChEMBL document CHEMBL4270616, “Asymmetrical meta-methoxylated diarylpentanoids: Rational design, synthesis and anti-cancer evaluation in-vitro” (Eur J Med Chem, 2018)
